Columns and labels:
[1] = tested on: Blood; test: Biodistribution in blood of 9L-glioma bearing rat at 1 to 3 mCi, iv after 5 mins; format: ADME, organism-based; conditions: in vivo
Procedure, shortened: (§1)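 9L-glioma rats (200–300 g) given 1–3 mCi of [¹¹C]- or [¹⁸F]-labelled tracer iv by tail vein while consciously restrained. At 5 or 20 min they were decapitated under halothane anaesthesia. Tissues were excised and weighed, and decay-corrected radioactivity was counted by gamma counter. Values are %ID/g, averaged over three rats per time point.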

[2] = tested on: Brain; test: Biodistribution in brain of 9L-glioma bearing rat at 1 to 3 mCi, iv after 20 mins; format: ADME, organism-based; conditions: in vivo; procedure, shortened: as §1
[3] = Biodistribution in R-ventricle of 9L-glioma bearing rat at 1 to 3 mCi, iv after 5 mins; format: ADME, organism-based, Heart right ventricle; conditions: in vivo; procedure, shortened: as §1
[4] = tested on: Plasma; test: Biodistribution in plasma of 9L-glioma bearing rat at 1 to 3 mCi, iv after 20 mins; format: ADME, organism-based; conditions: in vivo; procedure, shortened: as §1
[5] = Ratio of biodistribution in tumor to muscle of 9L-glioma bearing rat at 1 to 3 mCi, iv after 20 mins; format: ADME, organism-based; conditions: in vivo
[6] = tested on: Septum; test: Biodistribution in septum of 9L-glioma bearing rat at 1 to 3mCi, iv after 5 mins; format: ADME, organism-based; conditions: in vivo; procedure, shortened: as §1
[7] = tested on: 9L; test: Biodistribution in tumor of 9L-glioma bearing rat at 1 to 3 mCi, iv after 5 mins; format: ADME, organism-based; conditions: in vivo; procedure, shortened: as §1
[8] = Ratio of biodistribution in tumor to muscle of 9L-glioma bearing rat at 1 to 3 mCi, iv after 5 mins; format: ADME, organism-based; conditions: in vivo
[9] = Biodistribution in L-Atrium of 9L-glioma bearing rat at 1 to 3 mCi, iv after 5 mins; format: ADME, organism-based; conditions: in vivo; procedure, shortened: as §1
[10] = Biodistribution in A-V-node of 9L-glioma bearing rat at 1 to 3 mCi, iv after 20 mins; format: ADME, organism-based; conditions: in vivo; procedure, shortened: as §1
[11] = tested on: Plasma; test: Biodistribution in plasma of 9L-glioma bearing rat at 1 to 3 mCi, iv after 5 mins; format: ADME, organism-based; conditions: in vivo; procedure, shortened: as §1
[12] = Biodistribution in L-Atrium of 9L-glioma bearing rat at 1 to 3 mCi, iv after 20 mins; format: ADME, organism-based, Left cardiac atrium; conditions: in vivo; procedure, shortened: as §1
[13] = Biodistribution in L-ventricle of 9L-glioma bearing rat at 1 to 3mCi, iv after 5 mins; format: ADME, organism-based, Heart left ventricle; conditions: in vivo; procedure, shortened: as §1
[14] = Biodistribution in urine of 9L-glioma bearing rat at 1 to 3 mCi, iv after 5 mins; format: ADME, organism-based; conditions: in vivo
Procedure, shortened: (§2)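 In 9L-glioma rats injected iv (tail vein, conscious restraint) with 1–3 mCi of radiotracer, urine was drawn by syringe from the bladder at 5 or 20 min. Animals were killed by decapitation under halothane. Decay-corrected radioactivity was gamma-counted and expressed as percent of injected dose (%ID), averaged over three rats.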

[15] = tested on: Solar plexus; test: Biodistribution in solar plexus of 9L-glioma bearing rat at 1 to 3 mCi, iv after 20 mins; format: ADME, organism-based; conditions: in vivo; procedure, shortened: as §1
[16] = tested on: Liver; test: Biodistribution in liver of 9L-glioma bearing rat at 1 to 3 mCi, iv after 5 mins; format: ADME, organism-based; conditions: in vivo; procedure, shortened: as §1
[17] = tested on: Solar plexus; test: Biodistribution in solar plexus of 9L-glioma bearing rat at 1 to 3 mCi, iv after 5 mins; format: ADME, organism-based; conditions: in vivo; procedure, shortened: as §1
[18] = Ratio of biodistribution in tumor to blood of 9L-glioma bearing rat at 1 to 3 mCi, iv after 20 mins; format: ADME, organism-based; conditions: tumour
[19] = tested on: 9L; test: Biodistribution in tumor of 9L-glioma bearing rat at 1 to 3 mCi, iv after 20 mins; format: ADME, organism-based; conditions: in vivo; procedure, shortened: as §1
[20] = tested on: Lung; test: Biodistribution in lung of 9L-glioma bearing rat at 1 to 3 mCi, iv after 20 mins; format: ADME, organism-based; conditions: in vivo; procedure, shortened: as §1
[21] = Biodistribution in urine of 9L-glioma bearing rat at 1 to 3 mCi, iv after 20 mins; format: ADME, organism-based; conditions: in vivo; procedure, shortened: as §2
[22] = Biodistribution in L-ventricle of 9L-glioma bearing rat at 1 to 3 mCi, iv after 20 mins; format: ADME, organism-based, Heart left ventricle; conditions: in vivo; procedure, shortened: as §1
[23] = tested on: Septum; test: Biodistribution in septum of 9L-glioma bearing rat at 1 to 3 mCi, iv after 20 mins; format: ADME, organism-based; conditions: in vivo; procedure, shortened: as §1
[24] = Biodistribution in R-Atrium of 9L-glioma bearing rat at 1 to 3 mCi, iv after 20 mins; format: ADME, organism-based, Right cardiac atrium; conditions: in vivo; procedure, shortened: as §1
[25] = Biodistribution in skeletal muscle of 9L-glioma bearing rat at 1 to 3 mCi, iv after 5 mins; format: ADME, organism-based, Muscle tissue; conditions: in vivo; procedure, shortened: as §1
[26] = Biodistribution in skeletal Muscle of 9L-glioma bearing rat at 1 to 3 mCi, iv after 20 mins; format: ADME, organism-based, Muscle tissue; conditions: in vivo; procedure, shortened: as §1
[27] = tested on: Lung; test: Biodistribution in lung of 9L-glioma bearing rat at 1 to 3 mCi, iv after 5 mins; format: ADME, organism-based; conditions: in vivo; procedure, shortened: as §1
[28] = Biodistribution in R-ventricle of 9L-glioma bearing rat at 1 to 3 mCi, iv after 20 mins; format: ADME, organism-based, Heart right ventricle; conditions: in vivo; procedure, shortened: as §1
[29] = tested on: Kidney; test: Biodistribution in kidney of 9L-glioma bearing rat at 1 to 3 mCi, iv after 5 mins; format: ADME, organism-based; conditions: in vivo; procedure, shortened: as §1
[30] = Biodistribution in R-Atrium of 9L-glioma bearing rat at 1 to 3 mCi, iv after 5 mins; format: ADME, organism-based, Right cardiac atrium; conditions: in vivo; procedure, shortened: as §1
[31] = tested on: Liver; test: Biodistribution in liver of 9L-glioma bearing rat at 1 to 3 mCi, iv after 20 mins; format: ADME, organism-based; conditions: in vivo; procedure, shortened: as §1
[32] = Biodistribution in A-V-node of 9L-glioma bearing rat at 1 to 3 mCi, iv after 5 mins; format: ADME, organism-based; conditions: in vivo; procedure, shortened: as §1
[33] = tested on: Brain; test: Biodistribution in brain of 9L-glioma bearing rat at 1 to 3 mCi, iv after 5 mins; format: ADME, organism-based; conditions: in vivo; procedure, shortened: as §1
[34] = tested on: Blood; test: Biodistribution in blood of 9L-glioma bearing rat at 1 to 3 mCi, iv after 20 mins; format: ADME, organism-based; conditions: in vivo; procedure, shortened: as §1
[35] = tested on: Kidney; test: Biodistribution in kidney of 9L-glioma bearing rat at 1 to 3 mCi, iv after 20 mins; format: ADME, organism-based; conditions: in vivo; procedure, shortened: as §1
[36] = Ratio of biodistribution in tumor to blood in 9L-glioma bearing rat at 1 to 3 mCi, iv after 5 mins; format: ADME, organism-based; conditions: tumor and blood (tumor-to-blood ratio)

C[N+]1(C)CCOC(O)(c2ccc(-c3ccc(C4(O)C[N+](C)([11CH3])CCO4)cc3)cc2)C1.O=S(=O)([O-])C(F)(F)F.[I-] (stereo unspecified)
Drug uptake [1]: 1.383 % ID/g
Drug uptake [2]: 0.035 % ID/g
Drug uptake [3]: 0.401 % ID/g
Drug uptake [4]: 1.453 % ID/g
Ratio [5]: 3.094
Drug uptake [6]: 0.381 % ID/g
Drug uptake [7]: 0.649 % ID/g
Ratio [8]: 3.199
Drug uptake [9]: 1.026 % ID/g
Drug uptake [10]: 0.478 % ID/g
Drug uptake [11]: 3.648 % ID/g
Drug uptake [12]: 0.457 % ID/g
Drug uptake [13]: 0.415 % ID/g
Drug uptake [14]: 6.38 % dose
Drug uptake [15]: 2.057 % ID/g
Drug uptake [16]: 0.848 % ID/g
Drug uptake [17]: 0.522 % ID/g
Ratio [18]: 0.622
Drug uptake [19]: 0.457 % ID/g
Drug uptake [20]: 0.59 % ID/g
Drug uptake [21]: 25 % dose
Drug uptake [22]: 0.244 % ID/g
Drug uptake [23]: 0.223 % ID/g
Drug uptake [24]: 0.398 % ID/g
Drug uptake [25]: 0.207 % ID/g
Drug uptake [26]: 0.159 % ID/g
Drug uptake [27]: 1.081 % ID/g
Drug uptake [28]: 0.234 % ID/g
Drug uptake [29]: 7.64 % ID/g
Drug uptake [30]: 0.963 % ID/g
Drug uptake [31]: 1.239 % ID/g
Drug uptake [32]: 1.074 % ID/g
Drug uptake [33]: 0.06 % ID/g
Drug uptake [34]: 0.749 % ID/g
Drug uptake [35]: 3.656 % ID/g
Kp at 5 min [36]: 0.466
